Measurements: ChEMBL document CHEMBL1128281 (J Med Chem, 1995)

Key:
Mus musculus = species: Mus musculus; assay: Ability to inhibit apomorphine-induced climbing behavior in mice.; format: functional
Procedure, shortened: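 Male CD-1 mice (18–30 g) were adapted for 1 h in wire-mesh cages, 8 per dose group. Distilled water or drug was given ip 30 or 60 min before apomorphine 1.5 mg/kg sc.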

Rattus norvegicus = species: Rattus norvegicus; assay: Ability to block apomorphine-induced stereotypy in rats.; format: functional
Procedure, shortened: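 Male Wistar rats (150–250 g), 6–10 per dose group, given distilled water or test drug ip; apomorphine 1.5 mg/kg sc 50 min later. Rats were placed singly in cages and scored 10 min afterwards for continuous stereotyped licking or sniffing. Inhibition was the number of animals protected versus controls. ED50 was obtained by probit analysis.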

[1] = biological target: Serotonin 2 (5-HT2) receptor (Rattus norvegicus, UniProt P30994+P08909+P14842); assay: Affinity for 5-hydroxytryptamine 2 receptor binding sites by its ability to displace [3H]spiperone from rat frontal cortex.

IC50 [1] [nM] | Structure (SMILES) | ED50 (Mus musculus) [mg/kg] | ED50 (Rattus norvegicus) [mg/kg]
 | Nc1ccccc1OCCCN1CCC(c2noc3cc(F)ccc23)CC1 | 0.42 | 5.5
2 | COc1ccc(N)cc1OCCCN1CCC(c2noc3cc(F)ccc23)CC1 | 0.16 | 13
63 | CC(=O)c1cccc(OCCCN2CCC(c3noc4cc(F)ccc34)CC2)c1 | 0.39 | 6.4
20 | C=C(C)c1ccc(OCCCN2CCC(c3noc4cc(F)ccc34)CC2)c(OC)c1 | 0.55 | 25
18 | COc1cc(C(C)=O)ccc1NCCCN1CCC(c2noc3cc(F)ccc23)CC1 | 0.26 | 9.3
< 10 | COc1cc2c(cc1OCCCN1CCC(c3noc4cc(F)ccc34)CC1)CCCC2=O | 2.3 | 25
4.9 | COc1cc(C(C)=O)ccc1OCCCN1CCC(c2noc3cc(Cl)ccc23)CC1 | 3.3 | > 80
36 | CC(=O)c1ccc(OCCCN2CCC(c3noc4cc(F)ccc34)CC2)cc1C | 1.2 | 52.3
45 | COc1cc(C(C)=O)ccc1OCCN1CCC(c2noc3cc(Cl)ccc23)CC1 | > 20 | 
11 | CCC(=O)c1ccc(OCCCN2CCC(c3noc4cc(F)ccc34)CC2)c(OC)c1 | 0.77 | > 20
3.5 | COc1cc(C(C)=O)ccc1OCCCN1CCC(c2noc3ccccc23)CC1 | 0.67 | 20.8
33 | Fc1ccc2c(C3CCN(CCCOc4ccccc4)CC3)noc2c1 | 0.62 | 7.1
53 | CC(O)c1ccc(OCCCN2CCC(c3noc4cc(F)ccc34)CC2)c(O)c1 (stereo unspecified) | 0.058 | 3.6
170 | CSc1cc(C(C)=O)ccc1OCCCN1CCC(c2noc3cc(F)ccc23)CC1 | 20 | 
23 | COc1cc(OCCCN2CCC(c3noc4cc(F)ccc34)CC2)ccc1C(C)=O | 0.28 | 8.2
89 | CCCCC(=O)c1ccc(OCCCN2CCC(c3noc4cc(F)ccc34)CC2)c(OC)c1 | 0.78 | 16.9
241 | COc1cc(C(=O)c2ccccc2)ccc1OCCCN1CCC(c2noc3cc(F)ccc23)CC1 | 18.1 | > 80
 | CC(=O)c1ccc(OCCCN2CCC(c3noc4cc(F)ccc34)CC2)c(C)c1 | 0.25 | 31.4
22 | COc1cc(C(C)O)ccc1OCCCN1CCC(c2noc3cc(F)ccc23)CC1 (stereo unspecified) | 0.12 | 22.7
49 | COc1cc(Br)ccc1OCCCN1CCC(c2noc3cc(F)ccc23)CC1 | 1.6 | 15.3
26 | COc1cc(C(C)=O)ccc1OCCN1CCC(c2noc3ccccc23)CC1 | 7.4 | 
67 | COc1cc(C(C)=O)ccc1OCCN1CCC(c2noc3cc(F)ccc23)CC1 | 5.3 | > 80
41 | COc1cc(C(C)=O)ccc1SCCCN1CCC(c2noc3cc(F)ccc23)CC1 | 2 | 13.6
< 10 | COc1cc(C(C)=O)cc(OC)c1OCCCN1CCC(c2noc3cc(F)ccc23)CC1 | 0.72 | 13.6

IC50 [1] [nM] | Structure (SMILES) | ED50 (Mus musculus) [mg/kg] | ED50 (Rattus norvegicus) [mg/kg]
0.9 | COc1cc(C(N)=O)ccc1OCCCN1CCC(c2noc3cc(F)ccc23)CC1 | 1.6 | 22.7
0.7 | COc1cc(/C(C)=N\O)ccc1OCCCN1CCC(c2noc3cc(F)ccc23)CC1 | 1.1 | > 80
122 | COc1cc(C(C)=O)ccc1OCCCN1CCC(c2noc3ccc(F)cc23)CC1 | 5.2 | > 80
5.2 | COc1ccccc1OCCCN1CCC(c2noc3cc(F)ccc23)CC1 | 0.48 | 9.7
5.2 | COc1cc(C(=O)N(C)C)ccc1OCCCN1CCC(c2noc3cc(F)ccc23)CC1 | 0.72 | 26.7
91 | CC(=O)c1ccc2c(c1)OCC(CCN1CCC(c3noc4cc(F)ccc34)CC1)O2 (stereo unspecified) | 13.7 | > 80
153 | CC(=O)c1cc(C)ccc1OCCCN1CCC(c2noc3cc(F)ccc23)CC1 | 5.6 | 25.1
17 | CNc1ccccc1OCCCN1CCC(c2noc3cc(F)ccc23)CC1 | 0.81 | 22.3
143 | COc1cc(C(C)=O)ccc1OCCCCN1CCC(c2noc3cc(Cl)ccc23)CC1 | 2.4 | 9.7
3.8 | CCOc1cc(C(C)=O)ccc1OCCCN1CCC(c2noc3cc(F)ccc23)CC1 | 0.56 | 14.5
34 | COc1cc(C(C)=O)ccc1OCCCCN1CCC(c2noc3ccccc23)CC1 | 1.6 | 17
2.9 | CC(=O)c1ccc(OCCCN2CCC(c3noc4cc(F)ccc34)CC2)c(O)c1 | 0.054 | 0.7
5.5 | CC(=O)c1ccc(OCCCN2CCC(c3noc4cc(F)ccc34)CC2)cc1 | 0.84 | 5.7
3.2 | COc1cc2cc[nH]c2cc1OCCCN1CCC(c2noc3cc(F)ccc23)CC1 | 2.7 | 8.6
38 | COc1cc(C(=O)C(F)(F)F)ccc1OCCCN1CCC(c2noc3cc(F)ccc23)CC1 | 2.2 | > 20
3.8 | COc1ccc(NC(C)=O)cc1OCCCN1CCC(c2noc3cc(F)ccc23)CC1 | 0.6 | 30.1
42 | CNc1cc(C(C)=O)ccc1OCCCN1CCC(c2noc3cc(F)ccc23)CC1 | 0.15 | 47.6
16 | CC(=O)c1ccc(OCCCN2CCC(c3noc4cc(F)ccc34)CC2)c(N(C)C)c1 | 0.15 | 4.3
16 | CCc1ccc(OCCCN2CCC(c3noc4cc(F)ccc34)CC2)c(OC)c1 | 0.18 | 9.5
20 | CC(=O)Nc1cc(C(C)=O)ccc1OCCCN1CCC(c2noc3cc(F)ccc23)CC1 | 0.049 | 21.1
20 | COc1cc(/C(C)=N\N)ccc1OCCCN1CCC(c2noc3cc(F)ccc23)CC1 | 0.64 | 17.4
45 | COc1cc(C#N)ccc1OCCCN1CCC(c2noc3cc(F)ccc23)CC1 | 1 | 15.7
8.5 | COc1cc(C(C)=O)ccc1OCCCCN1CCC(c2noc3cc(F)ccc23)CC1 | 0.68 | 7.5
